Results published in ChEMBL document CHEMBL2413035, “Synthesis and biological activity of benzo-fused 7-deazaadenosine analogues. 5- and 6-substituted 4-amino- or 4-alkylpyrimido[4,5-b]indole ribonucleosides” (Bioorg Med Chem, 2013).
Active and inactive are the calls of the source. No cut-off for these calls is given here.

Key:
[1] = Cytotoxicity against human […] cells infected with HCV 2A; type: cell-based
[2] = Cytotoxicity against human […] cells infected with HCV 1B; type: cell-based
Hepatitis C virus [3] = assay: Antiviral activity against HCV 2A infected in […] cells; type: functional, organism-based, Hepacivirus hominis; conditions: genotype 2a
[4] = Cytotoxicity against human […] cells infected with HCV 1A; type: cell-based
HL-60 = assay: Cytotoxicity against human HL60 cells after 3 days by XTT assay; type: functional, cell-based; conditions: for IC50: HL-60, 72 h
In short: (§1)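 ATCC lines HL60, HeLa S3, CCRF-CEM and HepG2 exposed to compound for 3 days. Viability read by metabolic XTT tetrazolium reduction.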

HeLa S3 = assay: (§2) Cytotoxicity against human HeLaS3 cells after 3 days by XTT assay; type: functional, cell-based; in short: as §1
CCRF-CEM = assay: Cytotoxicity against human CCRF-CEM cells after 3 days by XTT assay; type: functional, cell-based; conditions: for IC50: 72 h; in short: as §1
HepG2 = assay: Cytotoxicity against human HepG2 cells after 3 days by XTT assay; type: functional, cell-based; conditions: for IC50: HepG2, 72 h; in short: as §1
Hepatitis C virus [5] = assay: Antiviral activity against HCV 1A infected in […] cells; type: functional, organism-based, Hepacivirus hominis; conditions: subtype 1a
Hepatitis C virus [6] = assay: Antiviral activity against HCV 1B infected in […] cells; type: functional, organism-based, Hepacivirus hominis; conditions: genotype 1b
[7] = Selectivity index, ratio of CC50 for african green monkey Vero cells to EC50 for Dengue virus 2 infected in Vero cells; type: toxicity, cell-based; conditions: read-out: Ratio CC50/EC50
[8] = Cytotoxicity against african green monkey Vero cells after 48 hrs by XTT assay; type: cell-based; conditions: chlorocebus sabaeus
In short: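 Vero monolayers incubated with serial compound dilutions for 48 h. XTT added for 4 h, and formazan quantified spectrophotometrically. CC50, the 50% cytotoxic concentration, derived by nonlinear regression.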

dengue virus type 2 = assay: Antiviral activity against Dengue virus 2 infected in Vero cells after 3 days by fluorescence microscopy; type: functional, organism-based; conditions: 72 h
In short: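 Vero cells, 20,000/well, seeded the day before in DMEM with L-glutamine, 2% FBS and penicillin/streptomycin. Two-fold serial compound dilutions added in triplicate; DENV-2 added 1 h later at MOI 0.3 IU/cell. Incubated 3 days at 37 °C, 5% CO2. Cells fixed and permeabilized, then stained with DENV-2-specific antibody and Cy3 anti-mouse IgG. Imaged by fluorescence microscopy; EC50 by nonlinear regression.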

[9] = as §2; type: functional, cell-based; conditions: HeLa S3, 72 h; in short: as §1

SMILES | CC50 [1] [µM] | CC50 [2] [µM] | EC50 (Hepatitis C virus [3]) [µM] | CC50 [4] [µM] | Activity (HL-60) | Activity (HeLa S3) | Activity (CCRF-CEM) | Activity (HepG2) | EC50 (Hepatitis C virus [5]) [µM] | EC50 (Hepatitis C virus [6]) [µM] | selectivity ratio [7] | CC50 at 48 h [8] [µM] | EC50 (dengue virus type 2) [µM] | IC50 (HL-60) [µM] | IC50 [9] [µM] | IC50 (CCRF-CEM) [µM] | IC50 (HepG2) [µM]
Nc1ncnc2c1c1cc(-c3cccs3)ccc1n2[C@@H]1O[C@H](CO)[C@@H](O)[C@H]1O | > 44 | > 44 | 24.9 | 18.1 | inactive | inactive | inactive | inactive | 10 | 8.75 | – | – | – | – | – | – | –
Nc1ncnc2c1c1cc(-c3ccccc3)ccc1n2[C@@H]1O[C@H](CO)[C@@H](O)[C@H]1O | – | – | – | – | inactive | inactive | inactive | inactive | – | – | – | – | – | – | – | – | –
Nc1ncnc2c1c1cc(-c3ccco3)ccc1n2[C@@H]1O[C@H](CO)[C@@H](O)[C@H]1O | – | – | – | – | inactive | inactive | inactive | inactive | – | – | – | – | – | – | – | – | –
OC[C@H]1O[C@@H](n2c3ccccc3c3c(C4CC4)ncnc32)[C@H](O)[C@@H]1O | – | – | – | – | inactive | inactive | inactive | inactive | – | – | – | – | – | – | – | – | –
C[n+]1cnc2c(c1N)c1ccccc1n2[C@@H]1O[C@H](CO)[C@@H](O)[C@H]1O | – | – | – | – | inactive | inactive | inactive | inactive | – | – | – | – | – | – | – | – | –
Nc1ncnc2c1c1c(Cl)cccc1n2[C@@H]1O[C@H](CO)[C@@H](O)[C@H]1O | 1.66 | 1.71 | 1.28 | 1.16 | – | – | – | – | 0.53 | 0.32 | 1.3 | 1.14 | 0.85 | 17 | 21 | 12 | 21
Nc1ncnc2c1c1c(-c3ccco3)cccc1n2[C@@H]1O[C@H](CO)[C@@H](O)[C@H]1O | – | – | – | – | inactive | inactive | inactive | inactive | – | – | – | – | – | – | – | – | –
Nc1ncnc2c1c1c(-c3ccsc3)cccc1n2[C@@H]1O[C@H](CO)[C@@H](O)[C@H]1O | – | – | – | – | inactive | inactive | inactive | inactive | – | – | – | – | – | – | – | – | –
Nc1ncnc2c1c1cc(-c3ccoc3)ccc1n2[C@@H]1O[C@H](CO)[C@@H](O)[C@H]1O | – | – | – | – | inactive | inactive | inactive | inactive | – | – | – | – | – | – | – | – | –
Nc1ncnc2c1c1cc(-c3cc4ccccc4o3)ccc1n2[C@@H]1O[C@H](CO)[C@@H](O)[C@H]1O | 18 | 28 | 8.77 | 14.5 | – | – | – | – | 6.13 | 4.83 | > 6.5 | > 100 | 15.4 | 87 | 93 | 32 | 60
Nc1ncnc2c1c1ccccc1n2[C@@H]1O[C@H](CO)[C@@H](O)[C@H]1O | > 44 | > 44 | > 44 | > 44 | inactive | inactive | inactive | inactive | 30.6 | 11.1 | 1.1 | 43.5 | 39.6 | – | – | – | –
Nc1ncnc2c1c1c(-c3ccccc3)cccc1n2[C@@H]1O[C@H](CO)[C@@H](O)[C@H]1O | – | – | – | – | inactive | inactive | inactive | inactive | – | – | – | – | – | – | – | – | –
CN(C)c1ncnc2c1c1ccccc1n2[C@@H]1O[C@H](CO)[C@@H](O)[C@H]1O | > 44 | > 44 | > 44 | > 44 | inactive | inactive | inactive | inactive | 21.3 | 7.07 | – | – | – | – | – | – | –
Cc1ncnc2c1c1ccccc1n2[C@@H]1O[C@H](CO)[C@@H](O)[C@H]1O | > 44 | > 44 | > 44 | > 44 | – | – | – | – | 0.56 | 0.34 | – | – | – | 54 | 11 | 82 | 15
Nc1ncnc2c1c1cc(-c3ccsc3)ccc1n2[C@@H]1O[C@H](CO)[C@@H](O)[C@H]1O | 30.2 | 25.6 | 13.8 | 17.3 | inactive | inactive | inactive | inactive | 10.1 | 7.38 | 2.5 | 46.3 | 18.8 | – | – | – | –
Nc1ncnc2c1c1cc(Cl)ccc1n2[C@@H]1O[C@H](CO)[C@@H](O)[C@H]1O | – | – | – | – | inactive | inactive | inactive | inactive | – | – | – | – | – | – | – | – | –
CCCCc1cccc2c1c1c(N)ncnc1n2[C@@H]1O[C@H](CO)[C@@H](O)[C@H]1O | > 44 | > 44 | > 44 | > 44 | inactive | inactive | inactive | inactive | > 44 | 8.81 | 4.3 | 62.9 | 14.8 | – | – | – | –
